Assay outcomes as filed in PubChem.
This is a sample that favours compounds with a hit; in the whole collection about 2.9% have one here.
TRPC4 PAM – positive allosteric modulators of TRPC4, primary screen, cell-based, mouse TRPC4beta, HEK293 mu-opioid, Fluo-4 calcium. Short transient receptor potential channel 4 (Mus musculus), Q9QUQ5. DAMGO EC20, Fluo-4 Ca2+ flux; stronger effect = higher value. B-score at 10 µM. 310,000 compounds, 0.42% hits. AID 2227, 2009;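 active = B-score of calcium response area above 5 SD of library B-scores, with initial fluorescence ratio within 5 SD of library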
TRPC4 inh – inhibitors of mouse TRPC4 channel, primary screen, Fluo4 calcium, HEK293 TRPC4beta/mu-opioid cells | B-score at 10 µM | 300,000 compounds, 0.39% hits | AID 2247, 2010 | DAMGO-evoked Fluo4 calcium flux; stronger effect = lower value | Short transient receptor potential channel 4 (Mus musculus), Q9QUQ5;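 active = B-score over 3 SD under the library average, no early fluorescence shift, positive overall ratio signal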
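Material: HEK293 cells with stable TRPC4beta plus mu-opioid receptor expression / Probe or stimulus: DAMGO in two steps, submaximal then maximal / Compound: single concentration per test compound / Technique: kinetic Fluo4 fluorescence imaging of calcium influx / Read-out: per-well B score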
Kir21 block – inhibitors of mouse Kir2.1 inward-rectifier potassium channel. HEK293-Kir2.1, FluxOR thallium flux fluorescence; stronger effect = lower value. B-score at 10 µM. 310,000 compounds, 0.85% hits. AID 1672, 2009;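 active = fluorescence ratio B-score at or below minus 3 SD of library scores, with starting-brightness B-score within 2 SD, cut at about -4.2 in these data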;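 note: channel flux triggered by added potassium and thallium sulfate stimulus; B-score of peak minus minimum fluorescence over baseline after thallium stimulus; more negative B-score means stronger Kir2.1 block with less thallium influx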
TRPC4 agonist – activators of mouse TRPC4 channel, primary screen, Fluo4 calcium, HEK293 TRPC4beta/mu-opioid cells. B-score at 10 µM. Short transient receptor potential channel 4 (Mus musculus), Q9QUQ5. 310,000 compounds, 0.49% hits. Fluo4 calcium fluorescence; stronger effect = higher value;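 active = B-score above 5 SD of library B-scores, and initial fluorescence ratio not above library mean plus 5 SD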;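 note: positive B-score marks a calcium rise read as TRPC4 activation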
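Incubation: 45 min room-temperature Fluo4 loading, 110 s read / System: HEK293 cells stably co-expressing mouse TRPC4beta and mu-opioid receptor / Signal: Fluo4 fluorescence, kinetic / Control set: buffer (low) and maximal DAMGO (high) / Measure: integrated baseline-normalised fluorescence ratio, converted to per-well B score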
TRPC6 act – mouse TRPC6 channel activators, primary screen, cell-based, HEK293, membrane potential dye. Short transient receptor potential channel 6 (Mus musculus), Q61143. HEK293-TRPC6 membrane potential dye fluorescence; stronger effect = higher value. B-score at 10 µM. 310,000 compounds, 0.13% hits. AID 2550, 2010;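 active = B-score of the integrated fluorescence ratio above library mean plus 3 SD, and starting fluorescence ratio within library mean plus 5 SD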;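 note: higher score means more depolarization so channel activation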
Target sequence (Q61143 whole entry, looked up): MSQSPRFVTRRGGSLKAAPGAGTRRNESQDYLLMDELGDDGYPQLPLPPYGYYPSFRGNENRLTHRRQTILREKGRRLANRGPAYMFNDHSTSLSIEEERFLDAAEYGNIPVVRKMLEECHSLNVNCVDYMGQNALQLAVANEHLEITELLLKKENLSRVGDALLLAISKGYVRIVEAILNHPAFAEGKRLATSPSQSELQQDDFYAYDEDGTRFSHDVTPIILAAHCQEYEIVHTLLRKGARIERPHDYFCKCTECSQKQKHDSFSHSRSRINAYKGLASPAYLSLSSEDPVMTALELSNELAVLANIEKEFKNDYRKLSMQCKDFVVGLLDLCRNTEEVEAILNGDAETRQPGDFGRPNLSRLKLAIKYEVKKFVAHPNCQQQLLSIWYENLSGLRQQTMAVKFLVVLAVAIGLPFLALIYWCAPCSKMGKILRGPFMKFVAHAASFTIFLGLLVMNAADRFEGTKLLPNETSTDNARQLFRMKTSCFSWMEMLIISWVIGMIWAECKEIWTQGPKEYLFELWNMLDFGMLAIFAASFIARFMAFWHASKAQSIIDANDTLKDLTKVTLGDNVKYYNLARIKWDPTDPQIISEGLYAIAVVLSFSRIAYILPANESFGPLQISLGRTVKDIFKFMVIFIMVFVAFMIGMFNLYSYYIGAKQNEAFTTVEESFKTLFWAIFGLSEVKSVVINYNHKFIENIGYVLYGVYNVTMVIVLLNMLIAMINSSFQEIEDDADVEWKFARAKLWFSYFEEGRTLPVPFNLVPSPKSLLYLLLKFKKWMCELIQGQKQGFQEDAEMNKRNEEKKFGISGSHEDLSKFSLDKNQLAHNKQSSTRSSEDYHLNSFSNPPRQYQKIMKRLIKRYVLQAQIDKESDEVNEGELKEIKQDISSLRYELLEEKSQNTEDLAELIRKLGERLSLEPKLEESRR
TRPC6 inhibitor – mouse TRPC6 channel inhibitors, primary screen, cell-based, HEK293, membrane potential dye; 310,000 compounds, 1.1% hits; Short transient receptor potential channel 6 (Mus musculus), Q61143; ACh-evoked depolarization; stronger effect = lower value; B-score at 10 µM;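 active = B-score under library mean minus 3 SD, initial fluorescence not abnormally high, positive integrated signal ratio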;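 note: B-score derived from integrated fluorescence ratio over the kinetic read; more negative B-score means stronger inhibition of depolarization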
Hits are given with their value; – = inactive; · = no result given; ! = repeats disagree.

SMILES	TRPC4 PAM	TRPC4 inh	Kir21 block	TRPC4 agonist	TRPC6 act	TRPC6 inhibitor
CC(=O)O[C@H]1C[C@@]2(C)[C@@H](C[C@@H](O)[C@H]3[C@@]4(C)CC[C@@H](O)[C@@H](C)[C@@H]4CC[C@@]32C)/C1=C(\CCC=C(C)C)C(=O)O	–	–	–	–	–	–
COC(=O)C1=C(C)NC(=O)NC1c1cn(-c2ccccc2)nc1-c1cccs1 (stereo not given)	–	–	–	–	–	–
COc1ccc(-c2cc(C)no2)cc1S(=O)(=O)NCc1ccc(OC(C)C)cc1	–	–	–	–	–	–
Cc1sc(NC(=O)C2CCCCC2C(=O)O)c(C(N)=O)c1-c1ccc(C(C)(C)C)cc1 (stereo not given)	–	-5	–	–	–	–
Cc1ccc(S(=O)(=O)Nc2cccc(C(=O)NCC(c3ccccc3)N(C)C)c2)cc1F (stereo not given)	–	-10	–	66	–	–
COc1ccc(C[C@H]2CN3C(=NC[C@@H]3Cc3ccccc3)N2CCNC(=O)c2ccc(C)c(Br)c2)cc1	–	–	-4.25	48	–	–
Cc1ccc(S(=O)(=O)Nc2cccc(C(=O)NC3CCN(Cc4ccccc4)CC3)c2)cc1F	–	–	–	–	–	–
O=C1ON=C(c2ccccc2)/C1=C/c1ccc(O)cc1	–	–	-6.82	–	–	–
CCCCOc1ccc(C(=O)NCC(=O)NCC(c2ccc(OC)cc2)N2CCCC2)cc1 (stereo not given)	14	–	–	–	–	–
O=C(CNCc1ccccc1)Nc1ccc(Oc2ccccc2)cc1	–	–	-9.5	–	–	–
COc1ccc(C[C@H]2CN3C(=NC[C@@H]3Cc3ccccc3)N2CCNC(=O)CCC2CCCCC2)cc1	–	–	-11	60	–	–
C#CCn1cccc(C(=O)Nc2ccc(OC)cc2)c1=O	–	–	–	–	–	–
CN(C)c1ccc(/C=C(/NC(=O)c2ccccc2)C(=O)N2CCCC2)cc1	–	–	–	–	–	–
Cc1ccc(-n2c(SCC(=O)N3CCCCC3)nc(O)c(Cc3ccccc3)c2=O)cc1	–	–	–	–	–	–
O=C(Nc1ccccc1)/C(=C/c1ccc(O)cc1)NC(=O)c1ccco1	–	–	–	–	–	–
CN1CCCC(OC(=O)c2cc(Br)ccc2Cl)C1 (stereo not given)	10	–	–	126	–	–
O=C(O)CN1C2=NCCCN2c2ccccc21	–	–	–	–	–	–
CCn1cc(C(=O)NCCCOC(C)C)c(=O)c2cc(S(=O)(=O)N3CCOCC3)ccc21	–	–	–	–	–	–
COc1ccc(C(=O)NC(=S)NNC(=O)[C@H]2C[C@@H]2c2ccccc2)cc1OC	–	–	–	–	–	–
COc1cc2c(cc1OC)C(C(=O)Nc1ccc(F)c(Cl)c1)CC(=O)N2 (stereo not given)	–	–	–	–	–	–
C=CCc1ccc(OCC(O)CN2CCN(Cc3ccc(Cl)cc3)CC2)c(OC)c1 (stereo not given)	10	–	-8.3	–	–	–
CCOc1cc(CNCc2ccccc2)ccc1OCc1ccc(Cl)cc1	–	–	–	–	–	–
COc1cc(CNc2ncn[nH]2)ccc1OCc1cccc(C)c1	–	–	–	–	–	–
Cc1cc(OCCN2CCCCC2)nc2ccccc12	17	–	–	–	–	–
CCOC(=O)CS(=O)(=O)c1nc(-c2ccccc2)cc(C(F)(F)F)n1	–	–	-7.09	–	–	–
SMILES	TRPC4 PAM	TRPC4 inh	Kir21 block	TRPC4 agonist	TRPC6 act	TRPC6 inhibitor
O=C(N/N=C/c1ccccn1)c1[nH]c2ccc([N+](=O)[O-])cc2c1-c1ccccc1	–	-6	–	–	–	–
CCCCCCCCCCn1c2c(c(=N)c3c1CCC3)CCC2	–	–	-8.6	52	–	-5
O=C(COC(=O)c1ccccc1C(=O)N1CCN(c2ccccc2)CC1)Nc1ccc(F)cc1	17	–	–	–	–	–
COc1cc(/C=N/NC(=O)CN2CCCCC2)ccc1OCc1ccc(Br)cc1	–	–	-6.6	–	–	–
CC1CCN(CCOc2ccc(C(=O)c3ccccc3)cc2)CC1	–	–	–	–	–	–
CCN(CC1COc2ccccc2O1)C(=S)NCCCN(C)C (stereo not given)	12	–	–	–	–	–
CCC(C)n1c(SCC(=O)Nc2cc(C)on2)nc2ccccc2c1=O (stereo not given)	–	–	–	44	–	–
CC(=O)N1c2ccc(S(=O)(=O)N3CCCC3C(=O)NCc3ccccc3Cl)cc2CC1C (stereo not given)	–	–	–	–	–	–
Cc1ccc(Cl)cc1N1CCN(C(=O)C2(S(=O)(=O)c3ccc(Cl)cc3)CC2)CC1	–	–	–	–	–	–
CN(C)CCn1c(N)nc2ccccc21	13	–	–	–	–	–
CCOC(=O)C1(CCc2ccccc2)CCN(Cc2ccn[nH]2)CC1	–	-6	–	–	–	–
CC(C)(CO)NC(=O)c1ccc2c(c1)C(=O)c1ccccc1-2	11	–	–	–	–	–
CCCCNCC1C(Oc2ccc(Cl)cc2)C(=O)N1c1ccccc1C (stereo not given)	–	-6	–	–	–	–
CCn1c(SCC(=O)Nc2ccccc2)nc2ccccc2c1=O	–	-5	–	–	–	–
O=C(O)c1cc(S(=O)(=O)NC(CO)C(O)c2ccc([N+](=O)[O-])cc2)ccc1Br (stereo not given)	–	–	–	–	–	–
O=C(CCN1CCOCC1)Nc1ccc(Cl)cc1	–	–	–	–	–	–
O=C(Nc1cc(Cl)ccc1Cl)C1Cc2ccccc2O/C1=N\O (stereo not given)	–	–	–	–	–	–
CCCCC(=O)N1CCN(c2nc3ccc(F)cc3s2)CC1	–	–	–	78	–	–
Cc1ccc(S(=O)(=O)N(CC2CO2)c2ccccc2[N+](=O)[O-])cc1 (stereo not given)	–	–	–	–	–	–
Cn1c(C(=O)O)c(S(=O)(=O)c2ccc(Cl)cc2)c2ccccc21	–	–	–	–	–	–
COc1ccc(-n2c3c(cc(C(=O)NCc4ccco4)c2=O)C(=O)CC(C)(C)C3)cc1	–	-7	–	–	–	–
Cc1ccc(C(=O)NCCN2C3=NC[C@@H](Cc4ccccc4)N3C[C@H]2Cc2ccc(O)cc2)cc1Br	–	–	-6.76	–	–	–
C=CCN1C(=O)/C(=C/C=C2/N(CC)c3ccc(S(=O)(=O)N(C)C)cc3N2CC)SC1=S	10	–	–	64	–	–
